From PubChem BioAssay
MrgX1 PAM: human MrgX1 positive allosteric modulation, primary screen; AID 588675; MrgX1-HEK293, Fluo-4 calcium flux, FDSS; stronger effect = higher value; B-score at 10 µM; 310,000 compounds, 0.63% hits;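 active = plate-corrected calcium response at least 3 library SD above typical, normal starting fluorescence, not activating the receptor alone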;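 note: compound read alongside a low EC10 to EC30 dose of BAM8-22 agonist; peak minus trough fluorescence over baseline measured at the second addition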
Target sequence (Q96LB2 whole entry, looked up): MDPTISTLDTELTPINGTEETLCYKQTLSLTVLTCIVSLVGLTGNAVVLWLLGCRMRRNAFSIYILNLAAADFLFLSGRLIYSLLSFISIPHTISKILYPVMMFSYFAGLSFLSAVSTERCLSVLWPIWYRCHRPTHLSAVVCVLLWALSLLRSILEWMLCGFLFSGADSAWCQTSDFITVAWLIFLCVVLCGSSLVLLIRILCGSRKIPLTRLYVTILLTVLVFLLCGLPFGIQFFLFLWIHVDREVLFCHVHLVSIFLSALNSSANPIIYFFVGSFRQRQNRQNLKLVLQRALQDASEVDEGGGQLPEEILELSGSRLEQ
RGS4 inh: human RGS4 inhibition | P49798 | HEK293 M3R/RGS4 inducible, Fluo-4 calcium flux; stronger effect = higher value; triggered by carbachol at its EC20 | B-score at 10 µM | 310,000 compounds, 0.45% hits;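 active = B-score, a plate-corrected calcium signal, over three deviations above library mean, with baseline fluorescence within five deviations of library mean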;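 note: RGS4 expression induced by doxycycline in cells with stable M3 receptor; B-score is computed from the integrated fluorescence ratio over baseline after carbachol; higher B-score means a larger calcium signal and so more RGS4 inhibition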
Target sequence (P49798 whole entry, looked up): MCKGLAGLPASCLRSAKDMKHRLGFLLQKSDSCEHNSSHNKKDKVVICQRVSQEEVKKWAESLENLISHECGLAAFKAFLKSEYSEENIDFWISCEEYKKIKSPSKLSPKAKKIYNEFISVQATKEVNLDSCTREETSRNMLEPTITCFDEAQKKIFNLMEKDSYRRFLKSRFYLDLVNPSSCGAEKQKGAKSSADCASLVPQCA
MrgX1 antagonist: human MrgX1 receptor antagonism, primary screen. 310,000 compounds, 1.3% hits. B-score at 10 µM. MRGX1-HEK293 calcium flux, Fluo-4, BAM8-22 antagonism; stronger effect = lower value. AID 588676. Q96LB2;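 active = calcium-response B-score plate-corrected more than 3 library SD below zero, starting fluorescence within 5 deviations, no agonist response on first addition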;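 note: peak minus trough fluorescence over baseline after final BAM8-22 challenge near maximal dose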
MrgX1 agonist: human MrgX1 receptor agonism, primary screen. MrgX1-HEK293 cells, Fluo-4 calcium fluorescence, agonist mode; stronger effect = higher value. Q96LB2. 310,000 compounds, 0.44% hits. AID 588627. B-score at 10 µM;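 active = calcium response B-score plate-corrected fluorescence ratio at least 3 library SD, with starting fluorescence B-score inside 5 SD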
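Material – MrgX1-expressing HEK293 cells · Input – 15,000 cells seeded per well · Dosing – compound as first of three additions · Times – overnight seeding, then 1 h dark dye loading · Measured by – kinetic Fluo-4 NW fluorescence of intracellular calcium · Read-out – B-scored fluorescence response ratio · Benchmarks – positive and negative control wells on each plate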
RGS4 act: potentiators or activators of RGS4. HEK293 M3R/inducible RGS4, carbachol calcium flux Fluo4; stronger effect = lower value. B-score at 10 µM. 310,000 compounds, 0.92% hits;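 active = B-score of the integrated calcium signal more than 4 SD below the library mean, with starting fluorescence not abnormally high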;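 note: negative B-score means reduced calcium response which marks RGS4 activation or potentiation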
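Assay system: Inducible-RGS4 HEK293 cells carrying M3 receptor | Schedule: Compound preincubation 20 min at room temperature before agonist | Signal: Kinetic calcium fluorescence imaging with Fluo4-AM dye, 2 µM | Read-out basis: B score from integrated fluorescence ratio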
Starred values were filed as active, the others as inactive; i = inactive; · = no result shown. Hits are enriched below; roughly 3.5% of the tested compounds scored in any of these assays.

SMILES	MrgX1 PAM	RGS4 inh	MrgX1 antagonist	MrgX1 agonist	RGS4 act
COc1ccc(Cl)cc1NC(=O)COC(=O)CCCN1C(=O)c2ccccc2C1=O	i	i	i	i	i
CCN(CC)S(=O)(=O)c1ccc(N2CCN(C)CC2)c(NC(=O)Nc2ccc(C)cc2)c1	i	i	i	i	i
COc1cccc(/C=N/Nc2ncnc3scc(-c4ccccc4)c23)c1O	i	i	i	i	-10.4*
O=C(c1ccc(Cl)cc1)C(CN1CCCCC1)c1ccccc1 (stereo not drawn)	i	i	i	i	-8.33*
Fc1ccccc1COc1ccc(Br)cc1CNCc1ccncc1	i	i	i	i	-9.58*
COc1ccc(Cl)cc1NC(=O)CN(C)C(=O)c1ccc(N2CCCCCC2)c([N+](=O)[O-])c1	i	i	-6.58*	i	i
CCOc1ccccc1Nc1nnc(SCc2nnc(-c3cc(OC)c(OC)c(OC)c3)o2)s1	i	i	-6.19*	i	i
c1ccc(CN2CCC(N3CCN(Cc4ccc5c(c4)OCO5)CC3)CC2)cc1	i	i	i	i	i
CC1(NC(=O)CC[N+](C)(C)CCO)CS(=O)(=O)CC1S(=O)(=O)[O-] (stereo not drawn)	i	i	-5.25*	i	i
N/C(=N\OC(=O)C1CCCCC1)c1ccncc1	i	i	-4.52*	i	i
O=[N+]([O-])c1ccc(Oc2cccc(Br)c2)c2ccncc12	7.87*	i	i	i	i
COc1ccc(-c2[nH]ncc2-c2csc(C)n2)c(O)c1	i	i	i	i	i
C=CS(=O)(=O)c1ccc(Oc2ccc(S(=O)(=O)C=C)cc2)cc1	i	21.2*	i	31.4*	i
O=C(Oc1ccc(Cl)c2cccnc12)N1CCOCC1	i	i	i	i	i
CC(NC(=O)/C=C/c1ccco1)c1nc2ccccc2n1Cc1c(Cl)cccc1Cl (stereo not drawn)	i	i	i	i	i
CCN(CC)S(=O)(=O)c1ccc(-c2nnc(SCC(=O)Nc3cc(OC)cc(OC)c3)o2)cc1	i	i	-4.61*	i	i
N=C1/C(=C/c2ccc(-c3cccc(C(=O)O)c3)o2)C(=O)N=C2SC=C(c3ccccc3)N12	i	i	-7.6*	i	-8.37*
CCn1c(=O)c2c(nc3n2CCCN3CCc2ccc(OC)c(OC)c2)n(C)c1=O	i	i	i	i	i
COc1ccc(/C=C/C(=O)OCC(=O)Nc2ccc(Cl)c(S(=O)(=O)N(C)C)c2)cc1OC	i	i	i	i	-9.44*
O=C(Oc1ccc(-c2cnc3ccccc3n2)cc1)c1cc([N+](=O)[O-])ccc1Cl	i	i	-4.93*	i	i
CC(c1ccccc1)C1CC(=O)N(Cc2ccccc2)C1=O (stereo not drawn)	i	i	i	i	i
COc1ccc(C)cc1Nc1n[n+](-c2ccccc2)c(-c2ccc(N(C)C)cc2)s1	i	i	i	33.6*	i
Cc1ccc(NC(=O)COC(=O)/C=C/c2cccs2)c(C)c1	i	i	i	i	i
O=C(N/N=C/c1c(O)ccc2ccccc12)c1ccc(Br)o1	i	i	-4.99*	i	i
CS(=O)(=O)n1nc(-c2ccc(Cl)cc2)nc1N	i	i	i	i	i
SMILES	MrgX1 PAM	RGS4 inh	MrgX1 antagonist	MrgX1 agonist	RGS4 act
Cc1cc(/C=C(/C#N)c2nc3ccccc3[nH]2)c(C)n1-c1cccc([N+](=O)[O-])c1	i	i	i	i	-7.13*
O=Cc1ccc(N2N=C(c3ccccc3)CC2c2ccccc2)cc1 (stereo not drawn)	i	i	i	i	-9.96*
CNC[C@H](O)c1cccc(O)c1	i	i	i	i	i
CCN(CC)C(=O)N1c2ccccc2C=Cc2ccccc21	i	i	i	i	i
CCCCCNCc1ccc(Cl)cc1	i	i	i	i	i
COc1cc(C2C(C#N)=C(N)OC3=C2C(=O)CC(C)(C)C3)c([N+](=O)[O-])cc1OC (stereo not drawn)	i	i	i	29.2*	i
CCN(Cc1nc(-c2ccc(C)cc2)no1)C(=O)c1ccco1	i	i	i	i	i
COCCn1c(-c2ccc(-c3ccc([N+](=O)[O-])cc3Br)o2)nc2c1c(=O)[nH]c(=O)n2CC(C)C	i	i	-6.22*	i	i
OCCCCNCc1ccc(OCc2ccc(Cl)cc2)cc1	i	i	i	i	-7.27*
COc1ccc(C2CC(=O)C=C(NCc3ccc4c(c3)OCO4)C2)cc1 (stereo not drawn)	i	i	i	i	i
c1cc2c(cc1CN1CCN(C3CCCCCC3)CC1)OCO2	i	i	i	i	-7.56*
CCCc1ccc(OCc2ccc(C(=O)NN)o2)c(OC)c1	i	i	-5.27*	i	i
N#CCCn1cc(C(=O)N2CCOCC2)c(-c2ccc3c(c2)OCCO3)n1	i	i	i	i	i
CCCCn1c(N)c(N(CCC(C)C)C(=O)CC2CCCC2)c(=O)[nH]c1=O	i	i	i	i	i
O=C(COc1ncnc2ccccc12)NCC1CCCO1 (stereo not drawn)	i	i	i	i	i
Cn1cc(S(=O)(=O)CC(=O)Nc2ccc3c(c2)OCCO3)c2ccccc21	i	i	i	i	i
O=C(N/N=C/c1cc(Br)c(Br)o1)c1cccnc1	i	i	-6*	i	i
NCCNc1ccc(C(=O)N2c3ccccc3Sc3ccccc32)cc1[N+](=O)[O-]	i	i	i	i	i
COc1ccccc1OCCn1cc(C(=O)c2ccco2)c2ccccc21	i	i	i	i	-7.44*
CC(C)CN(C(=O)COC(=O)COc1ccc2ccccc2c1)c1c(N)n(Cc2ccccc2)c(=O)[nH]c1=O	i	i	-6.39*	i	i
CC(C)C(O)(C#CCN1CCCCC1)c1ccccc1 (stereo not drawn)	i	i	i	i	-7.19*
Cc1cccc(C)c1NC(=S)N1CC(C)OC(C)C1 (stereo not drawn)	i	i	i	i	i
COC(=O)c1ccc(/C=C2\CCn3c2nc2cc(C(=O)O)ccc2c3=O)cc1	i	i	i	i	i
COc1ccccc1Nc1nnc(SCc2nnc(-c3cc(OC)c(OC)c(OC)c3)o2)s1	7.1*	i	i	i	i
